# GRK2 aptamer HTS: human GRK2 inhibition via aptamer displacement; P25098; bead flow cytometry, FAM-aptamer displacement from GRK2; inhibition of aptamer binding, % at 10 µM; 330,000 compounds, 0.59% hits;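 active = inhibition of aptamer binding above 40%, roughly 3 SD of noise, on plates passing a quality check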;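 also: median bead fluorescence of bound FAM aptamer so fluorescent compounds give negative values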
# Lipid droplet: modulators of hepatic lipid droplet formation; inhibition, % at 6.5 µM; 240,000 compounds, 0.4% hits; AID 1656; AML12 mouse hepatocytes, oleate lipid droplets, BODIPY imaging;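 active = lipid droplet intensity inhibited by at least 50%, with more than 500 cells counted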
#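 System: AML12 hepatocytes (mouse). Probe or stimulus: oleic acid at 100 µM to induce lipid droplet formation. Times: overnight treatment with compound plus oleate. Detection: Image-based BODIPY and DAPI two-channel analysis. Evaluation: percent inhibition of filter-corrected integrated lipid droplet intensity per well.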
# procasp7 counter: counter-screen for procaspase-3 activators: activators of human procaspase-7. P55210. recombinant procaspase-7, Ac-DEVD-pNA absorbance 405 nm; D23A/D198A/D206A triple mutant, cannot self-cleave; scale: DMSO 0, 5 µM enzyme 100. activation, % at 8.5 µM. 330,000 compounds, 0.093% hits. AID 463210;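 active = percent activation above the screen-wide mean plus 3 SD, cut at about 25% in these data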
# Target sequence (P55210 whole entry D23A/D198A/D206A): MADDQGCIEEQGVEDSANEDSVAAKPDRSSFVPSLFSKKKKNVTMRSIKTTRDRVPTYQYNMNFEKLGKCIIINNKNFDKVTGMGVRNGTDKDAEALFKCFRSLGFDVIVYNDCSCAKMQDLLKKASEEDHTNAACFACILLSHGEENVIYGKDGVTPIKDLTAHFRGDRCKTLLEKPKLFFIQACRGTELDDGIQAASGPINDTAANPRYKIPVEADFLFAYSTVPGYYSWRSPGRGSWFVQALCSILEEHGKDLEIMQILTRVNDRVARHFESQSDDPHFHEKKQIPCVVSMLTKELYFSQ
#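 System: Uncleavable procaspase-7 mutant enzyme; Amount: 2 µM procaspase-7 mutant as dispensed; Schedule: 1 h compound preincubation, 2 h substrate cleavage, 25 °C; Measured by: 405 nm absorbance of p-nitroaniline; Evaluation: percent activation from buffer-corrected 0–120 min absorbance change; Control set: low DMSO alone, high DMSO plus 5 µM PC-7.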
# GASC-1 inh: human JMJD2C demethylase inhibition; inhibition, % at 2.35 µM; 330,000 compounds, 0.069% hits; GST-JMJD2C(1-420) H3K9me3 demethylation, DELFIA europium;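 active = more than half of a compound's replicate wells show inhibition beyond 50%, single wells judged on their own value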;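 also: signal counts dimethyl H3K9 product captured on neutravidin plate; 0% = median of DMSO wells and 100% = 0.3 times that DMSO median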
# proCasp3 act: activators of human procaspase-3; 330,000 compounds, 0.11% hits; AID 463141; recombinant procaspase-3 D3A, Ac-DEVD-pNA absorbance 405 nm; activation, % at 8.5 µM; P42574;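 active = activation above the mean of all tested compounds plus 3 SD, cut at about 21% in these data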;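 also: 0% = DMSO alone and 100% = DMSO wells spiked with extra 5 µM PC-3 D3A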
# Target sequence (P42574 whole entry D9A/D28A/D175A): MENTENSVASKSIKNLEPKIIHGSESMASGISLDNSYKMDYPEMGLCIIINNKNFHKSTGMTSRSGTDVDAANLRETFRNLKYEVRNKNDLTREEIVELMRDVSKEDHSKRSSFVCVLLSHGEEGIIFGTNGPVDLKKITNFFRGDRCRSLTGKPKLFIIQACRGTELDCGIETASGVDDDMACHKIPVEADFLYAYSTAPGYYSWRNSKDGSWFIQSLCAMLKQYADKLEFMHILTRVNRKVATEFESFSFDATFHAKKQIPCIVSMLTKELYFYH
#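 Compound: 8.5 µM single point, 0.8% DMSO / Material: Autoprocessing-dead procaspase-3 D3A mutant enzyme / Timing: 1 h preincubation plus 2 h reaction at 25 °C / Medium: Zinc-free HEPES/NaCl buffer with 0.01% Triton X-100 at pH 7.4 / Technique: 405 nm absorbance of p-nitroaniline, reads at 0 and 120 min / Repeats: one well per compound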
# VLA-4 inh: inhibition in a human VLA-4 binding assay; VLA-4 expressing cells, ligand binding flow cytometry; inhibition, % (about 7 µM as worked out from the volumes in the protocol); 330,000 compounds, 0.2% hits; AID 2557; in the data active = inhibition above about 50%
# VLA-4 allo CP: human VLA-4 allosteric modulation in cherry picked compounds; shares compounds with VLA-4 inh; U937 cells, HUTS-21 LIBS mAb binding, flow cytometry; LDV ligand present at threefold Kd; inhibition, % at 6.7 µM; 1,300 compounds, 2% hits; AID 2813; in the data active = inhibition above about 40%;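 also: 0% = ligand without compound and 100% = no ligand background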
# * marks the source's active call; other numbers are inactive results; i = inactive; ? = inconclusive; . = no result shown. Most compounds without a hit are left out; they make up all but 1.3% or so of the library.
SMILES,GRK2 aptamer HTS,Lipid droplet,procasp7 counter,GASC-1 inh,proCasp3 act,VLA-4 inh,VLA-4 allo CP
O=c1ncn(-c2ccc(F)cc2)c2ncccc12,0,3,5,5,12,14,.
CN(C)S(=O)(=O)c1ccc(Nc2ccc(-c3ccc4c(c3)OCCO4)nn2)cc1,1,.,10,-19,8,22,.
CCC(=O)c1cn(CC(=O)Nc2cccc(OC)c2)c2ccccc12,0,-9,2,0,4,11,6
Cc1ccnc(SCC(=O)N2CCC(C(N)=O)CC2)n1,2,.,0,4,2,51*,12
CCn1c(=O)c(C(=O)Nc2ccccc2)c(O)c2ccccc21,0,-6,2,-5,-7,5,.
CC(OC(=O)c1ccc2ncsc2c1)C(=O)N1CCCC1 (stereo unspecified),0,-6,-6,10,-4,19,.
CCOC(=O)c1c(C)[nH]c(C)c1C(=O)COC(=O)CSc1ccc(C)cc1,1,.,2,-2,1,-10,.
Cc1ccc(-c2nn3c(C)nnc3c3ccccc23)cc1S(=O)(=O)N1CCN(CCO)CC1,3,.,-6,9,-3,25,-3
COC(=O)c1c(C(=O)OC)c(-c2ccc(F)cc2)n2c1CS(=O)(=O)C2,1,6,-1,?,3,41,-13
O=S(=O)(Nc1cc(C(F)(F)F)ccc1N1CCOCC1)c1ccccc1,1,1,6,11,-4,4,.
COc1cccc(-c2sc3ccc(OC)cc3c2-c2ccc(OCCN3CCCC3)cc2)c1,0,.,3,.,3,.,12
CCOc1ccc(NC(=O)CN(C)C(=O)c2cc(S(=O)(=O)N3CCCCCC3)ccc2OC)cc1OCC,9,.,-1,6,5,-37,.
Clc1ccc(CSc2nc3ccncc3[nH]2)cc1,1,.,1,9,8,-11,.
Cc1ccsc1C(=O)N1CCCC(N2CCN(c3cccc(Cl)c3)CC2)C1 (stereo unspecified),34,32,-2,3,6,4,.
O=[N+]([O-])c1cccc(S(=O)(=O)N2CCN(S(=O)(=O)N3CCCCCC3)CC2)c1,0,3,0,5,-1,-4,.
Cc1cc(C(=O)N2CCN(C(=O)c3ccco3)CC2)ccc1[N+](=O)[O-],0,20,2,5,3,51*,6
Cc1ccc(N2NC(=O)/C(=C/c3ccc(-c4ccc(Cl)c(C(=O)O)c4)o3)C2=O)cc1,0,9,-5,2,2,10,.
O=C(C1CCC(CNS(=O)(=O)c2cccc3cccnc23)CC1)N1CCc2ccccc21 (stereo unspecified),2,.,8,4,4,53*,11
Cc1cccc(C(C)C)c1NC(=O)CN1C(=O)NC(Cc2ccccc2)C1=O (stereo unspecified),0,.,-1,-5,-8,0,.
Cc1cc(C)nc(NC(=O)c2cccc(Cl)c2)n1,2,.,3,-31,0,53*,-2
COc1ccc(CN(C)C(=O)C(Cc2ccccc2)NC(=O)c2ccccc2)c(OC)c1 (stereo unspecified),0,.,0,-12,-2,12,.
COc1cccc(C(C(=O)NC2CCCCC2)N(C(=O)Cc2cccs2)c2ccc(-n3cnnn3)c(OC)c2)c1 (stereo unspecified),0,.,1,-1,-3,54*,-4
CN(C)CCCn1c(SCC(=O)N2c3ccccc3Sc3ccccc32)nc2ccccc2c1=O,0,-4,1,-4,-3,53*,0
Cc1ccc(S(=O)(=O)N2CCOCC2)cc1NC(=O)COC(=O)c1ccc(Cl)s1,4,.,1,-6,7,8,.
Cc1cccc(NC(=O)CSCC(=O)N(C)CCOc2ccc(Cl)cc2)c1,0,.,0,-5,-4,52*,-2
SMILES,GRK2 aptamer HTS,Lipid droplet,procasp7 counter,GASC-1 inh,proCasp3 act,VLA-4 inh,VLA-4 allo CP
Cc1ccc(S(=O)(=O)N2CCOCC2)cc1NC(=O)COC(=O)c1ccccc1OCc1c(C)noc1C,1,3,0,-3,5,40,-14
CC(C)(C)c1ccc(C(=O)NCc2nnc(SCC(=O)NCC3CCCO3)o2)cc1 (stereo unspecified),1,3,4,-5,4,26,.
CC(C)(C)c1ccc(Cn2c(=O)cnc3ccccc32)cc1,1,-2,12,-15,3,-2,.
COc1ccccc1NC(=O)CN(c1ccc(C)cc1)S(=O)(=O)c1c(C)n[nH]c1C,4,.,-12,4,1,-7,-1
CCN1C(=O)Cc2cc(S(=O)(=O)NCCc3ccccc3)ccc21,2,0,6,5,-9,3,5
COc1ccc2sc(-c3ccccc3OC)c(-c3ccc(OC)c(F)c3)c2c1,0,.,6,-2,0,15,.
COc1cc(NC(=O)C2CCCCC2)c(OC)cc1NC(=O)c1ccccc1,1,-8,-1,4,4,9,.
CCS(=O)(=O)Nc1cc2c3c(c1)CCC(=O)N3CCC2,1,8,5,-12,3,-1,.
Cc1ccc(-c2nn3c(C)nnc3c3ccccc23)cc1S(=O)(=O)NC(C)c1ccccc1 (stereo unspecified),0,.,1,14,-4,92*,1
COc1ccc(OCC(=O)Nc2ccccc2C(=O)NC(C)C)cc1,2,11,16,7,9,1,-2
Cc1ccc2[nH]c(-c3ccccc3)c(CN3CCCC3)c(=O)c2c1,0,-2,-2,-6,1,-2,.
COCC(=O)NCc1ccc2c(c1)OCO2,1,.,1,-16,1,53*,-8
CCN(CC)c1ccc(CC(=O)NC(C)Cc2ccccc2)cc1 (stereo unspecified),2,.,5,9,-4,8,.
Cc1cc(C)cc(N(CC(=O)NC(C)(C)C)C(=O)CCC(=O)Nc2nccs2)c1,2,9,-3,-11,5,25,.
Cc1ccccc1C(=O)N1CCC(C(=O)Nc2ccccc2Cl)CC1,5,18,-1,13,10,2,0
